From ChEMBL document CHEMBL1255219, “Discovery of a β-d-2'-deoxy-2'-α-fluoro-2'-β-C-methyluridine nucleotide prodrug (PSI-7977) for the treatment of hepatitis C virus” (J Med Chem, 2010)

Legend:
Hepatitis C virus [1] = assay: Antiviral activity against HCV infected in human clone A cells; assay type: functional, Hepacivirus hominis
Procedure, shortened: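 Clone A replicon cells seeded at 1500 cells/well. Compounds serially diluted in G418-free culture medium and added, then incubated 4 days at 37 °C in 5% CO2. HCV RNA quantified by real-time RT-PCR as ΔCt relative to the mean no-drug control.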

Hepatitis C virus [2] = assay: Antiviral activity against HCV infected in human clone A cells assessed as inhibition of cellular rRNA replication at 50 uM; assay type: functional, Hepacivirus hominis
Rattus norvegicus [3] = assay: AUC (0 to infinity) in rat liver assessed as 2'-F-2'-C-Methyluridine-5''-TP level at 50 mg/kg, po; assay type: ADME, organism-based; set-up: time infinity, dose 50 mg/kg, route oral; conditions: in vivo
Procedure, shortened: (§1)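 Rats given a single oral gavage dose of 50 mg/kg in 0.5% carboxymethylcellulose sodium, 5 mL/kg. Livers taken at 0.5, 1, 2, 4, 6 and 12 h after CO2 sacrifice and ice-cold saline perfusion, then snap-frozen. Homogenized in 3 volumes of cold 70% methanol with 20 mM EDTA/EGTA. Triphosphate measured by LC/MS/MS (ESI, MRM negative mode), noncompartmental analysis.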

Homo sapiens = species: Homo sapiens; assay: Half life in human plasma at 100 uM
[4] = Half life in simulated gastric fluid at pH 1.2 at 50 ug/mL; assay type: physicochemical
Procedure, shortened: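 Compound at 50 μg/mL in simulated gastric fluid (pH 1.2) or simulated intestinal fluid (pH 7.5), 37 °C, 20 h. Injected by reverse-phase HPLC every 2 h, peak area at 260 nm. Percent parent remaining relative to 0 h, giving half-life.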

[5] = Half life in simulated intestinal fluid of pH 7.5 at 50 ug/mL; assay type: physicochemical
Procedure, shortened: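 Compound at 50 μg/mL in simulated gastric fluid (pH 1.2) or simulated intestinal fluid (pH 7.5), 37 °C, 20 h. Injected by reverse-phase HPLC every 2 h, peak area at 260 nm.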

Rattus norvegicus [6] = assay: AUC (0 to t) in rat liver assessed as 2'-F-2'-C-Methyluridine-5''-TP level at 50 mg/kg, po; assay type: ADME, organism-based; set-up: dose 50 mg/kg, route oral; conditions: in vivo; procedure, shortened: as §1
[7] = Half life in human liver S9 fraction at 100 uM; assay type: ADME, subcellular
Procedure, shortened: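 Compound at 100 μM in 50 mM K2HPO4 pH 7.4 with 5 mM MgCl2. Started with 4 mg/mL human liver S9 at 37 °C. Samples at 0–24 h quenched with acetonitrile. Parent remaining measured by LC/MS/MS peak area relative to 0 h, and half-life calculated.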

Rattus norvegicus [8] = assay: Tmax in rat liver assessed as 2'-F-2'-C-Methyluridine-5''-TP level at 50 mg/kg, po; assay type: ADME, organism-based; set-up: dose 50 mg/kg, route oral; conditions: in vivo; procedure, shortened: as §1
Rattus norvegicus [9] = assay: Cmax in rat liver assessed as 2'-F-2'-C-Methyluridine-5''-TP level at 50 mg/kg, po; assay type: ADME, organism-based; set-up: dose 50 mg/kg, route oral; conditions: in vivo; procedure, shortened: as §1

Structure (SMILES)	EC90 (Hepatitis C virus [1]; Hepatitis C virus) [nM]	inhibition at 50 µM (Hepatitis C virus [2]) [%]	also measured
C[C@H](NP(=O)(OC[C@H]1O[C@@H](n2ccc(=O)[nH]c2=O)[C@](C)(F)[C@@H]1O)Oc1ccc(Br)cc1)C(=O)OC1CCCCC1 (stereo partly drawn)	39	91.5	–
CC(C)OC(=O)[C@H](C)NP(=O)(OC[C@H]1O[C@@H](n2ccc(=O)[nH]c2=O)[C@](C)(F)[C@@H]1O)Oc1ccc(Cl)cc1 (stereo partly drawn)	420	0	AUC (Rattus norvegicus [3]): 8468 ng·h/g; half-life at 100 µM (Homo sapiens): > 24 h; half-life at 50 ug/mL [4]: > 20 h; half-life at 50 ug/mL [5]: > 20 h; AUC (Rattus norvegicus [6]): 5143 ng·h/g; half-life at 100 µM [7]: 0.35 h; Tmax (Rattus norvegicus [8]): 1 h; Cmax (Rattus norvegicus [9]): 339 ng/g
COC(=O)[C@@H](NP(=O)(OC[C@H]1O[C@@H](n2ccc(=O)[nH]c2=O)[C@](C)(F)[C@@H]1O)Oc1ccccc1)C(C)C (stereo partly drawn)	> 50000	0	–
COC(=O)[C@H](CCSC)NP(=O)(OC[C@H]1O[C@@H](n2ccc(=O)[nH]c2=O)[C@](C)(F)[C@@H]1O)Oc1ccccc1 (stereo partly drawn)	60100	24.1	–
COC(=O)[C@H](C)NP(=O)(OC[C@H]1O[C@@H](n2ccc(=O)[nH]c2=O)[C@](C)(F)[C@@H]1O)Oc1cccc2ccccc12 (stereo partly drawn)	90	95.4	–
COC(=O)[C@H](C)NP(=O)(OC[C@H]1O[C@@H](n2ccc(=O)[nH]c2=O)[C@](C)(F)[C@@H]1O)Oc1ccc(F)cc1 (stereo partly drawn)	690	16.8	–
CCOC(=O)[C@H](C)NP(=O)(OC[C@H]1O[C@@H](n2ccc(=O)[nH]c2=O)[C@](C)(F)[C@@H]1O)Oc1ccc(Cl)cc1 (stereo partly drawn)	390	0	–
COC(=O)[C@H](C)NP(=O)(OC[C@H]1O[C@@H](n2ccc(=O)[nH]c2=O)[C@](C)(F)[C@@H]1O)Oc1ccc(Br)cc1 (stereo partly drawn)	2110	30.8	–
COC(=O)[C@H](CC(C)C)NP(=O)(OC[C@H]1O[C@@H](n2ccc(=O)[nH]c2=O)[C@](C)(F)[C@@H]1O)Oc1ccccc1 (stereo partly drawn)	5400	0	–
CCOC(=O)[C@H](C)NP(=O)(OC[C@H]1O[C@@H](n2ccc(=O)[nH]c2=O)[C@](C)(F)[C@@H]1O)Oc1ccccc1 (stereo partly drawn)	980	36.9	–
COC(=O)CNP(=O)(OC[C@H]1O[C@@H](n2ccc(=O)[nH]c2=O)[C@](C)(F)[C@@H]1O)Oc1ccccc1 (stereo partly drawn)	22100	0	–
C[C@H](NP(=O)(OC[C@H]1O[C@@H](n2ccc(=O)[nH]c2=O)[C@](C)(F)[C@@H]1O)Oc1ccccc1)C(=O)Oc1ccccc1 (stereo partly drawn)	18500	0	–
CCOP(=O)(N[C@@H](C)C(=O)OC)OC[C@H]1O[C@@H](n2ccc(=O)[nH]c2=O)[C@](C)(F)[C@@H]1O (stereo partly drawn)	> 50000	16.8	–
CCOC(=O)[C@H](C)NP(=O)(OC[C@H]1O[C@@H](n2ccc(=O)[nH]c2=O)[C@](C)(F)[C@@H]1O)Oc1ccc(Br)cc1 (stereo partly drawn)	360	80.5	–
CC[C@H](NP(=O)(OC[C@H]1O[C@@H](n2ccc(=O)[nH]c2=O)[C@](C)(F)[C@@H]1O)Oc1ccccc1)C(=O)OC (stereo partly drawn)	1610	0	–
C[C@H](NP(=O)(OC[C@H]1O[C@@H](n2ccc(=O)[nH]c2=O)[C@](C)(F)[C@@H]1O)Oc1ccccc1)C(=O)OCC(F)F (stereo partly drawn)	6800	38.3	–
CCCCOC(=O)[C@H](C)NP(=O)(OC[C@H]1O[C@@H](n2ccc(=O)[nH]c2=O)[C@](C)(F)[C@@H]1O)Oc1ccccc1 (stereo partly drawn)	90	79.6	–
C[C@H](NP(=O)(OC[C@H]1O[C@@H](n2ccc(=O)[nH]c2=O)[C@](C)(F)[C@@H]1O)Oc1ccccc1)C(=O)OC1CCCCC1 (stereo partly drawn)	250	61	AUC (Rattus norvegicus [3]): 8831 ng·h/g; half-life at 100 µM (Homo sapiens): > 24 h; half-life at 50 ug/mL [4]: 17 h; half-life at 50 ug/mL [5]: > 20 h; AUC (Rattus norvegicus [6]): 6487 ng·h/g; half-life at 100 µM [7]: 1.4 h; Tmax (Rattus norvegicus [8]): 2 h; Cmax (Rattus norvegicus [9]): 557 ng/g

Structure (SMILES)	EC90 (Hepatitis C virus [1]; Hepatitis C virus) [nM]	inhibition at 50 µM (Hepatitis C virus [2]) [%]	also measured
CC(C)C(=O)OC[C@H]1O[C@@H](n2ccc(N)nc2=O)[C@](C)(F)[C@@H]1OC(=O)C(C)C [MERICITABINE]	3900	0	–
COC(=O)[C@H](Cc1ccccc1)NP(=O)(OC[C@H]1O[C@@H](n2ccc(=O)[nH]c2=O)[C@](C)(F)[C@@H]1O)Oc1ccccc1 (stereo partly drawn)	57600	20.6	–
COC(=O)C(C)(C)NP(=O)(OC[C@H]1O[C@@H](n2ccc(=O)[nH]c2=O)[C@](C)(F)[C@@H]1O)Oc1ccc(F)cc1 (stereo partly drawn)	2200	0	–
CCOC(=O)[C@H](C)NP(=O)(OC[C@H]1O[C@@H](n2ccc(=O)[nH]c2=O)[C@](C)(F)[C@@H]1O)Oc1ccc(F)cc1 (stereo partly drawn)	760	55.3	AUC (Rattus norvegicus [3]): 5423 ng·h/g; half-life at 100 µM (Homo sapiens): > 8 h; half-life at 50 ug/mL [4]: 17 h; half-life at 50 ug/mL [5]: > 20 h; AUC (Rattus norvegicus [6]): 4191 ng·h/g; half-life at 100 µM [7]: 0.23 h; Tmax (Rattus norvegicus [8]): 4 h; Cmax (Rattus norvegicus [9]): 291 ng/g
C[C@H](NP(=O)(OC[C@H]1O[C@@H](n2ccc(=O)[nH]c2=O)[C@](C)(F)[C@@H]1O)Oc1ccccc1)C(=O)OCCF (stereo partly drawn)	1720	43.8	–
CCCCCOC(=O)[C@H](C)NP(=O)(OC[C@H]1O[C@@H](n2ccc(=O)[nH]c2=O)[C@](C)(F)[C@@H]1O)Oc1ccccc1 (stereo partly drawn)	> 50000	92	–
COC(=O)[C@H](Cc1c[nH]c2ccccc12)NP(=O)(OC[C@H]1O[C@@H](n2ccc(=O)[nH]c2=O)[C@](C)(F)[C@@H]1O)Oc1ccccc1 (stereo partly drawn)	15600	68.4	–
CC(C)OC(=O)[C@H](C)NP(=O)(OC[C@H]1O[C@@H](n2ccc(=O)[nH]c2=O)[C@](C)(F)[C@@H]1O)Oc1ccc(F)cc1 (stereo partly drawn)	770	0	AUC (Rattus norvegicus [3]): 7375 ng·h/g; half-life at 100 µM (Homo sapiens): > 24 h; half-life at 50 ug/mL [4]: > 20 h; half-life at 50 ug/mL [5]: > 20 h; AUC (Rattus norvegicus [6]): 6140 ng·h/g; half-life at 100 µM [7]: 0.42 h; Tmax (Rattus norvegicus [8]): 6 h; Cmax (Rattus norvegicus [9]): 519 ng/g
COC(=O)[C@H](C)NP(=O)(OC[C@H]1O[C@@H](n2ccc(=O)[nH]c2=O)[C@](C)(F)[C@@H]1O)Oc1ccc(Cl)c(Cl)c1 (stereo partly drawn)	450	63.7	–
COC(=O)C1(NP(=O)(OC[C@H]2O[C@@H](n3ccc(=O)[nH]c3=O)[C@](C)(F)[C@@H]2O)Oc2ccc(F)cc2)CC1 (stereo partly drawn)	> 50000	0	–
COC(=O)[C@H](C)NP(=O)(OC[C@H]1O[C@@H](n2ccc(=O)[nH]c2=O)[C@](C)(F)[C@@H]1O)Oc1ccc(Cl)cc1 (stereo partly drawn)	580	62.8	–
C[C@H](NP(=O)(OC[C@H]1O[C@@H](n2ccc(=O)[nH]c2=O)[C@](C)(F)[C@@H]1O)Oc1ccc(Cl)cc1)C(=O)OC1CCCCC1 (stereo partly drawn)	54	66.9	–
C[C@H](NP(=O)(OC[C@H]1O[C@@H](n2ccc(=O)[nH]c2=O)[C@](C)(F)[C@@H]1O)Oc1ccccc1)C(=O)OCc1ccc(F)cc1 (stereo partly drawn)	240	0	–
C[C@H](NP(=O)(OC[C@H]1O[C@@H](n2ccc(=O)[nH]c2=O)[C@](C)(F)[C@@H]1O)Oc1ccccc1)C(=O)OCc1ccccc1 (stereo partly drawn)	130	74.3	–
CCC(C)OC(=O)[C@H](C)NP(=O)(OC[C@H]1O[C@@H](n2ccc(=O)[nH]c2=O)[C@](C)(F)[C@@H]1O)Oc1ccccc1 (stereo partly drawn)	60	93.8	–
COC(=O)[C@H](C)NP(=O)(OC[C@H]1O[C@@H](n2ccc(=O)[nH]c2=O)[C@](C)(F)[C@@H]1O)Oc1ccc(Cl)cc1Cl (stereo partly drawn)	690	10.9	–
CC(C)OC(=O)[C@H](C)NP(=O)(OC[C@H]1O[C@@H](n2ccc(=O)[nH]c2=O)[C@](C)(F)[C@@H]1O)Oc1ccc(Br)cc1 (stereo partly drawn)	570	0	–
CC(C)OC(=O)C(C)N[P@](=O)(OC[C@H]1O[C@@H](n2ccc(=O)[nH]c2=O)[C@](C)(F)[C@@H]1O)Oc1ccccc1 (single isomer, unassigned) [SOFOSBUVIR]	–	–	EC90 (Hepatitis C virus [1]): > 50000 nM
